Tested on: HEK-293T
Experiment: Multiplex assay against HEK293T;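 for Population Tubulin-Different-Phenotype (%): share of the cells with healthy nuclei that show this phenotype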
Format: toxicity, cell-based
Details: human
Procedure, shortened: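 Tubulin, mitochondrial-mass and membrane-permeability phenotypes are per cents of healthy-nucleus cells. Cells were gated by CellPathfinder machine learning into Hoechst high-intensity objects or normal cells, normal cells into healthy, pyknosed or fragmented nuclei, and pyknosed cells into mitotic or apoptotic. Before that, live cells stained at seeding with Hoechst33342, BioTracker Green Microtubule Cytoskeleton Dye, MitoTracker Red and Annexin V Alexa Fluor 680 were imaged on a CQ1 microscope at 37°C and 5% CO2 after compound addition.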

[1] = 12 h, 1 µM, compound concentration 1 uM, replicate 1
[2] = 12 h, 1 µM, compound concentration 1 uM, replicate 2
[3] = 12 h, 10 µM, compound concentration 10 uM, replicate 1
[4] = 12 h, 10 µM, compound concentration 10 uM, replicate 2
[5] = 24 h, 1 µM, compound concentration 1 uM, replicate 1
[6] = 24 h, 1 µM, compound concentration 1 uM, replicate 2
[7] = 24 h, 10 µM, compound concentration 10 uM, replicate 1
[8] = 24 h, 10 µM, compound concentration 10 uM, replicate 2
[9] = 48 h, 1 µM, compound concentration 1 uM, replicate 1
[10] = 48 h, 1 µM, compound concentration 1 uM, replicate 2
[11] = 48 h, 10 µM, compound concentration 10 uM, replicate 1
[12] = 48 h, 10 µM, compound concentration 10 uM, replicate 2

CCn1c(=O)c(-c2ccc(-c3cncs3)cc2Cl)cc2cnc(Nc3ccc(N4CCN(C)CC4)cc3)nc21
Population Apoptotic (%) [1]: 34% | Population Fragmented Nuclei (%) [1]: 7% | Population Healthy Nuclei (%) [1]: 46% | Population Hoechst High Intensity Objects (%) [1]: 14% | Population Membrane Permeable-Phenotype (%) [1]: 2% | Population Mitochondria Different-Phenotype (%) [1]: 79% | Population Mitotic Cells (%) [1]: 65% | Population Normal (%) [1]: 85% | Population Pyknosed Nuclei (%) [1]: 46% | Population Tubulin-Different-Phenotype (%) [1]: 55% | Total Cell Count [1]: 232 | Population Apoptotic (%) [2]: 10% | Population Fragmented Nuclei (%) [2]: 5% | Population Healthy Nuclei (%) [2]: 48% | Population Hoechst High Intensity Objects (%) [2]: 2% | Population Membrane Permeable-Phenotype (%) [2]: 9% | Population Mitochondria Different-Phenotype (%) [2]: 13% | Population Mitotic Cells (%) [2]: 89% | Population Normal (%) [2]: 97% | Population Pyknosed Nuclei (%) [2]: 45% | Population Tubulin-Different-Phenotype (%) [2]: 18% | Total Cell Count [2]: 288 | Population Apoptotic (%) [3]: 52% | Population Fragmented Nuclei (%) [3]: 47% | Population Healthy Nuclei (%) [3]: 21% | Population Hoechst High Intensity Objects (%) [3]: 62% | Population Membrane Permeable-Phenotype (%) [3]: 5% | Population Mitochondria Different-Phenotype (%) [3]: 93% | Population Mitotic Cells (%) [3]: 47% | Population Normal (%) [3]: 37% | Population Pyknosed Nuclei (%) [3]: 30% | Population Tubulin-Different-Phenotype (%) [3]: 93% | Total Cell Count [3]: 1090 | Population Apoptotic (%) [4]: 15% | Population Fragmented Nuclei (%) [4]: 7% | Population Healthy Nuclei (%) [4]: 55% | Population Hoechst High Intensity Objects (%) [4]: 4% | Population Membrane Permeable-Phenotype (%) [4]: 20% | Population Mitochondria Different-Phenotype (%) [4]: 16% | Population Mitotic Cells (%) [4]: 84% | Population Normal (%) [4]: 95% | Population Pyknosed Nuclei (%) [4]: 37% | Population Tubulin-Different-Phenotype (%) [4]: 38% | Total Cell Count [4]: 174 | Population Apoptotic (%) [5]: 57% | Population Fragmented Nuclei (%) [5]: 11% | Population Healthy Nuclei (%) [5]: 42% | Population Hoechst High Intensity Objects (%) [5]: 14% | Population Membrane Permeable-Phenotype (%) [5]: 2% | Population Mitochondria Different-Phenotype (%) [5]: 55% | Population Mitotic Cells (%) [5]: 42% | Population Normal (%) [5]: 85% | Population Pyknosed Nuclei (%) [5]: 45% | Population Tubulin-Different-Phenotype (%) [5]: 45% | Total Cell Count [5]: 233 | Population Apoptotic (%) [6]: 12% | Population Fragmented Nuclei (%) [6]: 4% | Population Healthy Nuclei (%) [6]: 65% | Population Hoechst High Intensity Objects (%) [6]: 1% | Population Membrane Permeable-Phenotype (%) [6]: 8% | Population Mitochondria Different-Phenotype (%) [6]: 15% | Population Mitotic Cells (%) [6]: 87% | Population Normal (%) [6]: 98% | Population Pyknosed Nuclei (%) [6]: 29% | Population Tubulin-Different-Phenotype (%) [6]: 31% | Total Cell Count [6]: 358 | Population Apoptotic (%) [7]: 59% | Population Fragmented Nuclei (%) [7]: 59% | Population Healthy Nuclei (%) [7]: 8% | Population Hoechst High Intensity Objects (%) [7]: 71% | Population Membrane Permeable-Phenotype (%) [7]: 0% | Population Mitochondria Different-Phenotype (%) [7]: 92% | Population Mitotic Cells (%) [7]: 40% | Population Normal (%) [7]: 28% | Population Pyknosed Nuclei (%) [7]: 31% | Population Tubulin-Different-Phenotype (%) [7]: 97% | Total Cell Count [7]: 1552 | Population Apoptotic (%) [8]: 30% | Population Fragmented Nuclei (%) [8]: 11% | Population Healthy Nuclei (%) [8]: 57% | Population Hoechst High Intensity Objects (%) [8]: 4% | Population Membrane Permeable-Phenotype (%) [8]: 15% | Population Mitochondria Different-Phenotype (%) [8]: 39% | Population Mitotic Cells (%) [8]: 69% | Population Normal (%) [8]: 95% | Population Tubulin-Different-Phenotype (%) [8]: 64% | Total Cell Count [8]: 177 | Population Apoptotic (%) [9]: 50% | Population Fragmented Nuclei (%) [9]: 14% | Population Healthy Nuclei (%) [9]: 57% | Population Hoechst High Intensity Objects (%) [9]: 13% | Population Membrane Permeable-Phenotype (%) [9]: 3% | Population Mitochondria Different-Phenotype (%) [9]: 33% | Population Mitotic Cells (%) [9]: 49% | Population Normal (%) [9]: 86% | Population Pyknosed Nuclei (%) [9]: 28% | Population Tubulin-Different-Phenotype (%) [9]: 36% | Total Cell Count [9]: 308 | Population Apoptotic (%) [10]: 11% | Population Fragmented Nuclei (%) [10]: 6% | Population Healthy Nuclei (%) [10]: 80% | Population Hoechst High Intensity Objects (%) [10]: 3% | Population Membrane Permeable-Phenotype (%) [10]: 7% | Population Mitochondria Different-Phenotype (%) [10]: 4% | Population Mitotic Cells (%) [10]: 88% | Population Normal (%) [10]: 96% | Population Pyknosed Nuclei (%) [10]: 13% | Population Tubulin-Different-Phenotype (%) [10]: 29% | Total Cell Count [10]: 591 | Population Apoptotic (%) [11]: 64% | Population Fragmented Nuclei (%) [11]: 72% | Population Healthy Nuclei (%) [11]: 6% | Population Hoechst High Intensity Objects (%) [11]: 74% | Population Membrane Permeable-Phenotype (%) [11]: 0% | Population Mitochondria Different-Phenotype (%) [11]: 84% | Population Mitotic Cells (%) [11]: 35% | Population Normal (%) [11]: 25% | Population Pyknosed Nuclei (%) [11]: 20% | Population Tubulin-Different-Phenotype (%) [11]: 75% | Total Cell Count [11]: 1798 | Population Apoptotic (%) [12]: 36% | Population Fragmented Nuclei (%) [12]: 8% | Population Healthy Nuclei (%) [12]: 70% | Population Hoechst High Intensity Objects (%) [12]: 4% | Population Membrane Permeable-Phenotype (%) [12]: 9% | Population Mitochondria Different-Phenotype (%) [12]: 25% | Population Mitotic Cells (%) [12]: 63% | Population Normal (%) [12]: 95% | Population Tubulin-Different-Phenotype (%) [12]: 63% | Total Cell Count [12]: 238

NC(=O)c1cccc(-c2cc(Nc3ccc(OC(F)(F)F)cc3)ncn2)c1
Population Apoptotic (%) [1]: 23% | Population Fragmented Nuclei (%) [1]: 12% | Population Healthy Nuclei (%) [1]: 75% | Population Hoechst High Intensity Objects (%) [1]: 7% | Population Membrane Permeable-Phenotype (%) [1]: 4% | Population Mitochondria Different-Phenotype (%) [1]: 5% | Population Mitotic Cells (%) [1]: 76% | Population Normal (%) [1]: 92% | Population Pyknosed Nuclei (%) [1]: 12% | Population Tubulin-Different-Phenotype (%) [1]: 3% | Total Cell Count [1]: 801 | Population Apoptotic (%) [2]: 9% | Population Fragmented Nuclei (%) [2]: 7% | Population Healthy Nuclei (%) [2]: 88% | Population Hoechst High Intensity Objects (%) [2]: 1% | Population Membrane Permeable-Phenotype (%) [2]: 0% | Population Mitochondria Different-Phenotype (%) [2]: 10% | Population Mitotic Cells (%) [2]: 90% | Population Normal (%) [2]: 98% | Population Pyknosed Nuclei (%) [2]: 4% | Population Tubulin-Different-Phenotype (%) [2]: 5% | Total Cell Count [2]: 1607 | Population Apoptotic (%) [3]: 18% | Population Fragmented Nuclei (%) [3]: 15% | Population Healthy Nuclei (%) [3]: 54% | Population Hoechst High Intensity Objects (%) [3]: 17% | Population Membrane Permeable-Phenotype (%) [3]: 4% | Population Mitochondria Different-Phenotype (%) [3]: 4% | Population Mitotic Cells (%) [3]: 81% | Population Normal (%) [3]: 82% | Population Pyknosed Nuclei (%) [3]: 29% | Population Tubulin-Different-Phenotype (%) [3]: 4% | Total Cell Count [3]: 597 | Population Apoptotic (%) [4]: 24% | Population Fragmented Nuclei (%) [4]: 4% | Population Healthy Nuclei (%) [4]: 89% | Population Hoechst High Intensity Objects (%) [4]: 2% | Population Membrane Permeable-Phenotype (%) [4]: 0% | Population Mitochondria Different-Phenotype (%) [4]: 14% | Population Mitotic Cells (%) [4]: 75% | Population Normal (%) [4]: 97% | Population Pyknosed Nuclei (%) [4]: 6% | Population Tubulin-Different-Phenotype (%) [4]: 6% | Total Cell Count [4]: 1186 | Population Apoptotic (%) [5]: 22% | Population Fragmented Nuclei (%) [5]: 12% | Population Healthy Nuclei (%) [5]: 81% | Population Hoechst High Intensity Objects (%) [5]: 4% | Population Membrane Permeable-Phenotype (%) [5]: 7% | Population Mitochondria Different-Phenotype (%) [5]: 3% | Population Mitotic Cells (%) [5]: 77% | Population Normal (%) [5]: 95% | Population Pyknosed Nuclei (%) [5]: 5% | Population Tubulin-Different-Phenotype (%) [5]: 4% | Total Cell Count [5]: 1111 | Population Apoptotic (%) [6]: 3% | Population Fragmented Nuclei (%) [6]: 23% | Population Healthy Nuclei (%) [6]: 74% | Population Hoechst High Intensity Objects (%) [6]: 3% | Population Membrane Permeable-Phenotype (%) [6]: 4% | Population Mitochondria Different-Phenotype (%) [6]: 2% | Population Mitotic Cells (%) [6]: 96% | Population Normal (%) [6]: 96% | Population Pyknosed Nuclei (%) [6]: 2% | Population Tubulin-Different-Phenotype (%) [6]: 6% | Total Cell Count [6]: 2709 | Population Apoptotic (%) [7]: 17% | Population Fragmented Nuclei (%) [7]: 16% | Population Healthy Nuclei (%) [7]: 66% | Population Hoechst High Intensity Objects (%) [7]: 11% | Population Membrane Permeable-Phenotype (%) [7]: 3% | Population Mitochondria Different-Phenotype (%) [7]: 4% | Population Mitotic Cells (%) [7]: 82% | Population Normal (%) [7]: 88% | Population Pyknosed Nuclei (%) [7]: 17% | Population Tubulin-Different-Phenotype (%) [7]: 6% | Total Cell Count [7]: 593 | Population Apoptotic (%) [8]: 4% | Population Fragmented Nuclei (%) [8]: 9% | Population Healthy Nuclei (%) [8]: 85% | Population Hoechst High Intensity Objects (%) [8]: 3% | Population Membrane Permeable-Phenotype (%) [8]: 1% | Population Mitochondria Different-Phenotype (%) [8]: 6% | Population Mitotic Cells (%) [8]: 95% | Population Normal (%) [8]: 96% | Population Pyknosed Nuclei (%) [8]: 4% | Population Tubulin-Different-Phenotype (%) [8]: 11% | Total Cell Count [8]: 1486

From ChEMBL document CHEMBL4689842, “EUbOPEN Chemogenomics Library wave 1” (2021)
